Results taken from ChEMBL document CHEMBL1150398, “Design and synthesis of 7-alkoxy-4-heteroarylamino-3-quinolinecarbonitriles as dual inhibitors of c-Src kinase and nitric oxide synthase” (Bioorg Med Chem, 2008).

Each molecule was assayed against T1, Proto-oncogene tyrosine-protein kinase Src (Homo sapiens, UniProt P12931) (assay: Inhibition of human recombinant cSrc by ELISA). Conditions: not given.
T1 sequence (P12931 2-536 limits assumed): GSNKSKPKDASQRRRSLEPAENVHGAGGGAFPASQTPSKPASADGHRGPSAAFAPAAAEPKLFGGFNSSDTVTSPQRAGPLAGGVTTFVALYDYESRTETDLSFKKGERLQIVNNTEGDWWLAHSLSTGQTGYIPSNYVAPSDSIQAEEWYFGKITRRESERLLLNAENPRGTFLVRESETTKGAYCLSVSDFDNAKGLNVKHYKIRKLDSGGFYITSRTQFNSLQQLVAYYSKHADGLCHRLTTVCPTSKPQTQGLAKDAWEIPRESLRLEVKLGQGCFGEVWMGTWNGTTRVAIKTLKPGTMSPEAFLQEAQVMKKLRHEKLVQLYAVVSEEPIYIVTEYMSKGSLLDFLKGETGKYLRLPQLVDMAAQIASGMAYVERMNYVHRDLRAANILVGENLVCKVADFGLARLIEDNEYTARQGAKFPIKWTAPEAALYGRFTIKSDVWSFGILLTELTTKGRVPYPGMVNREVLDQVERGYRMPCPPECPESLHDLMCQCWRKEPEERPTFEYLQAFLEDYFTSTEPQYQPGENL

Row | IC50 [µM] | Compound
1 | > 1 | COc1cc2c(Nc3nc4ccccc4s3)c(C#N)cnc2cc1OCCN1CCOCC1

Each molecule was assayed against T2, Nitric oxide synthase, inducible (Mus musculus, UniProt P29477) (assay: Inhibition of inducible nitric oxide synthetase in LPS-stimulated mouse ANA1 macrophages). Conditions: not given.
T2 sequence (P29477 whole entry): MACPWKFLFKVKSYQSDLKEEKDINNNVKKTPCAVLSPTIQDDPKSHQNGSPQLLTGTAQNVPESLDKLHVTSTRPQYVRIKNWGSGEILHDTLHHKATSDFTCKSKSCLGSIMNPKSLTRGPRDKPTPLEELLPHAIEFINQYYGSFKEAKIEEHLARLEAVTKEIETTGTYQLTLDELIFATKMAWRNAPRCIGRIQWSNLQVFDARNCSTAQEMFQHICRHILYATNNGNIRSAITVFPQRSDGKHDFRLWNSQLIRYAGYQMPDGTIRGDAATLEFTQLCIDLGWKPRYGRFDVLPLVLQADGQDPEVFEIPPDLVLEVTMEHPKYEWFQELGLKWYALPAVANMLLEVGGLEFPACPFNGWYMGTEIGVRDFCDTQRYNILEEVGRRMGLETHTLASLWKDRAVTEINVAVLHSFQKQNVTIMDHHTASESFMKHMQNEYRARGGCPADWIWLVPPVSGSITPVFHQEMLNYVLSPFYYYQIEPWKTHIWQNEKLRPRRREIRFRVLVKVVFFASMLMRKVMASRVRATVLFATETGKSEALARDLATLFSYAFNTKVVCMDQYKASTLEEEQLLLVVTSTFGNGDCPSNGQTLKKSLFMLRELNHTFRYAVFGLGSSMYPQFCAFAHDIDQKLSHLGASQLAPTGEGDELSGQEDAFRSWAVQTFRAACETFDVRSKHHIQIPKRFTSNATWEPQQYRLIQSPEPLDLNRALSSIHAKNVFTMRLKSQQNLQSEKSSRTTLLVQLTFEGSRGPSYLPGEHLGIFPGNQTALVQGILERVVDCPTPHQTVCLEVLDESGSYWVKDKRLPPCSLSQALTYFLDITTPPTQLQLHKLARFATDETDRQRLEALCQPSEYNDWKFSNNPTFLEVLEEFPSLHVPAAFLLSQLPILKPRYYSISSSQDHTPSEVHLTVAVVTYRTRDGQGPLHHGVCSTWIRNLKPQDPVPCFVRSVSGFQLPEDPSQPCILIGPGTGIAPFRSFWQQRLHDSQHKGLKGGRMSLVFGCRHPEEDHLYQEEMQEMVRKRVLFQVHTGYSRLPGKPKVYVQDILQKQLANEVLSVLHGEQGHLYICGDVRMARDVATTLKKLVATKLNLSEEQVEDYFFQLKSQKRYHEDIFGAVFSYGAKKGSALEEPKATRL
Outline: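 ANA-1 macrophages grown in DMEM with 10% heat-inactivated FBS and 2 mM L-glutamine, 37 °C, 5% CO₂, 10⁵ cells/mL prepared the day before. Cells stimulated with LPS for 24 h, collected, then given assay buffer, L-arginine substrate and DAF-FM DA tracer. Reaction started with 0.1 mM NADPH, 37 °C 30 min, washed, fluorescence read. Triplicate, mean of three.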

Row | IC50 [µM] | Compound
2 | 44.8 | COc1cc2c(Nc3nc4ccccc4s3)c(C#N)cnc2cc1OCCN1CCCCC1
3 | 18.1 | COc1cc2c(Nc3nc4ccccc4[nH]3)c(C#N)cnc2cc1OCCCN1CCN(C)CC1
4 | 98 | COc1cc2c(Nc3nc4ccccc4s3)c(C#N)cnc2cc1OCCCN1CCN(C)CC1
5 | 2.18 | COc1cc2c(Nc3nc4ccccc4s3)c(C#N)cnc2cc1OCCN1CCN(C)CC1
6 | 12.7 | Cc1ccc2nc(Nc3c(C#N)cnc4cc(OCCCN5CCN(C)CC5)c(C)cc34)sc2c1
7 | 412 | Cc1cc2c(Nc3nc4ccccc4s3)c(C#N)cnc2cc1OCCCN1CCCCC1
8 | 16.3 | Cc1cc2c(Nc3nc4ccc(OC(F)(F)F)cc4s3)c(C#N)cnc2cc1OCCCN1CCN(C)CC1
9 | 26.7 | COc1cc2c(Nc3nc4ccccc4s3)c(C#N)cnc2cc1OCCN1CCOCC1
10 | 139 | Cc1cc2c(Nc3nc4ccccc4s3)c(C#N)cnc2cc1OCCCN1CCOCC1
11 | 65.6 | COc1cc2c(Nc3nc4ccc(OC(F)(F)F)cc4s3)c(C#N)cnc2cc1OCCCN1CCN(C)CC1
12 | 15.5 | Cc1cc2c(Nc3nc4ccccc4[nH]3)c(C#N)cnc2cc1OCCCN1CCN(C)CC1
13 | 18.6 | Cc1cc2c(Nc3ccccn3)c(C#N)cnc2cc1OCCCN1CCN(C)CC1
14 | 18 | Nc1nccs1 [AMINOTHIAZOLE]

Row | Compound | IC50 [µM]
15 | N=C(N)NOCC[C@H](N)C(=O)O [CANAVANINE] | 60
16 | Cc1ccc2nc(Nc3c(C#N)cnc4cc(OCCCN5CCCCC5)c(C)cc34)sc2c1 | 313

Each molecule was assayed on HepG2 (assay: Antiproliferative activity against human HepG2 cells after 48 hrs by sulforhodamine B assay). Conditions: HepG2, 48 h.
Format: functional, cell-based
Outline: (§1)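 SRB assay: cells plated in 96-well plates, mostly at 20,000 cells/well, pre-incubated 24 h without drug. Compounds added in 10-fold dilutions from highest soluble concentration, 48 h further incubation. Cells fixed in situ, washed, dried, SRB stained; proliferation inhibition from change in total optical density after 48 h treatment.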

Row | Compound | GI50 [µM] | IC50 [µM] | TGI [µM]
17 | COc1cc(Nc2c(C#N)cnc3cc(OCCCN4CCN(C)CC4)c(OC)cc23)c(Cl)cc1Cl [BOSUTINIB] | 1.15 | 3.91 | 7.66
18 | Cc1ccc2nc(Nc3c(C#N)cnc4cc(OCCCN5CCCCC5)c(C)cc34)sc2c1 | 4.85 | 7.61 | 9.25

Same assay, conditions: HepG2, 48 h, read-out: LC50 (the source's name)

Row | Compound | CC50 [µM]
19 | COc1cc(Nc2c(C#N)cnc3cc(OCCCN4CCN(C)CC4)c(OC)cc23)c(Cl)cc1Cl [BOSUTINIB] | > 10
20 | Cc1ccc2nc(Nc3c(C#N)cnc4cc(OCCCN5CCCCC5)c(C)cc34)sc2c1 | > 10

What follows are molecules tested on HT-29 (assay: Antiproliferative activity against human HT29 cells after 48 hrs by sulforhodamine B assay). Conditions: HT-29, 48 h.
Format: functional, cell-based
Outline: as §1

Row | Compound | GI50 [µM] | IC50 [µM] | TGI [µM]
21 | COc1cc(Nc2c(C#N)cnc3cc(OCCCN4CCN(C)CC4)c(OC)cc23)c(Cl)cc1Cl [BOSUTINIB] | 1.17 | 3.87 | 6.5
22 | Cc1ccc2nc(Nc3c(C#N)cnc4cc(OCCCN5CCCCC5)c(C)cc34)sc2c1 | 5.59 | 6.58 | > 10

Same assay, conditions: HT-29, 48 h, read-out: LC50 (the source's name)

Row | Compound | CC50 [µM]
23 | COc1cc(Nc2c(C#N)cnc3cc(OCCCN4CCN(C)CC4)c(OC)cc23)c(Cl)cc1Cl [BOSUTINIB] | > 10
24 | Cc1ccc2nc(Nc3c(C#N)cnc4cc(OCCCN5CCCCC5)c(C)cc34)sc2c1 | > 10

These molecules were tested against T1, Proto-oncogene tyrosine-protein kinase Src (assay: Inhibition of human recombinant cSrc by fluorescence polarization assay). Conditions: not given.

Row | IC50 [µM] | Compound
25 | > 1 | Cc1cc2c(Nc3nc4ccccc4[nH]3)c(C#N)cnc2cc1OCCCN1CCN(C)CC1
